These results are taken from ChEMBL document CHEMBL1759888, “Biological evaluation of polyhalo 1,3-diazaheterocycle fused isoquinolin-1(2H)-imine derivatives” (Eur J Med Chem, 2011).

The subject of series [1] is A-431. Put plainly: Anticancer activity against human A431 cells after 72 hrs by MTT assay. Particulars: A-431, 72 h. On the technique in general: Formazan colour is commonly taken as a measure of viable cells.
Series [2] in a line: Lipophilicity, log P of the compound. Particulars: octanol/water. Type of series: physicochemical.
Series [3] concerns CCRF S-180. Put plainly: Antitumor activity against mouse S180 cells xenografted in po dosed Kunming mouse assessed as tumor tumor growth inhibition rate administered for 10 days relative to control. Type of series: functional, organism-based. In a few lines:
(§1)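 Tumour cells taken in exponential growth and inoculated subcutaneously into the right flank axilla. Mice randomised, 10 per group. Compound in 0.5% CMC-Na given intragastrically daily for 10 days. Solvent control got an equal volume of vehicle; positive control got cyclophosphamide 20 mg/kg i.p. in saline. Tumours weighed at sacrifice; inhibition rate calculated against solvent control.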

In series [4] the test system is H22. The experiment in a line: Antitumor activity against mouse H22 cells xenografted in Kunming mouse assessed as tumor growth inhibition rate at 70 mg/kg, po administered for 10 days relative to control. It is filed as functional. Particulars: H22, 240 h. An outline of the steps: as §1
Series [5] has as its system HL-60. Put plainly: Anticancer activity against human HL60 cells after 48 hrs by MTT assay. Conditions: HL-60, 48 h.
In series [6] the test system is H22. The experiment in a line: Antitumor activity against mouse H22 cells xenografted in Kunming mouse assessed as tumor growth inhibition rate at 35 mg/kg, po administered for 10 days relative to control. Conditions: H22, 240 h. It is filed as functional. An outline of the steps: as §1
Series [7] relates to SK-OV-3. The experiment in a line: Anticancer activity against human SKOV3 cells after 72 hrs by MTT assay. Conditions: SK-OV-3, 72 h.
Series [8] deals with CCRF S-180. The experiment in a line: Antitumor activity against mouse S180 cells xenografted in Kunming mouse assessed as tumor growth inhibition rate at 20 mg/kg, po administered for 10 days relative to control. Type of series: functional. Particulars: CCRF S-180, 240 h. In a few lines:
as §1

Series [9] deals with CCRF S-180. Put plainly: Antitumor activity against mouse S180 cells xenografted in Kunming mouse assessed as tumor growth inhibition rate at 180 mg/kg, po administered for 10 days relative to control. Particulars: CCRF S-180, 240 h. It is filed as functional. An outline of the steps:
as §1

Series [10] concerns CCRF S-180. Put plainly: Antitumor activity against mouse S180 cells xenografted in Kunming mouse assessed as tumor growth inhibition rate at 60 mg/kg, po administered for 10 days relative to control. It is filed as functional. Particulars: CCRF S-180, 240 h. An outline of the steps: as §1
Series [11] relates to K562. Put plainly: Anticancer activity against human K562 cells after 48 hrs by MTT assay. Particulars: K562, 48 h.
Series [12] relates to HepG2. Put plainly: Anticancer activity against human HepG2 cells after 72 hrs by MTT assay. Particulars: HepG2, 72 h.
The subject of series [13] is Mus musculus. The experiment in a line: Toxicity in Kunming mouse assessed as mouse mortality at 5000 mg/kg, po administered in 24 hr duration measured after 7 days. It is filed as organism-based. The arrangement: dose 5000 mg/kg, route oral. Particulars: in vivo, 168 h. An outline of the steps:
(§2)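 Acute toxicity test in Kunming mice (18–22 g), each group treated with one compound. The compound was given orally within 24 h, and mice were then monitored continuously for up to 7 days for abnormal behaviour or death.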

Series [14] deals with H22. Put plainly: Antitumor activity against mouse H22 cells xenografted in Kunming mouse assessed as tumor growth inhibition rate at 140 mg/kg, po administered for 10 days relative to control. It is filed as functional. Conditions: H22, 240 h. In a few lines:
as §1

Series [15] relates to CCRF S-180. Put plainly: Antitumor activity against mouse S180 cells xenografted in Kunming mouse assessed as tumor growth inhibition rate at 30 mg/kg, po administered for 10 days relative to control. Particulars: CCRF S-180, 240 h. It is filed as functional. An outline of the steps: as §1
In series [16] the test system is Mus musculus. Put plainly: Toxicity in Kunming mouse assessed as mouse mortality at 4500 mg/kg, po administered in 24 hr duration measured after 7 days. The arrangement: dose 4500 mg/kg, route oral. Type of series: organism-based. Particulars: in vivo, 168 h. In a few lines: as §2
The subject of series [17] is H22. The experiment in a line: Antitumor activity against mouse H22 cells xenografted in Kunming mouse assessed as tumor growth inhibition rate at 10 mg/kg, po administered for 10 days relative to control. It is filed as functional. Particulars: H22, 240 h. An outline of the steps:
as §1

For series [18], the system named is CCRF S-180. The experiment in a line: Antitumor activity against mouse S180 cells xenografted in Kunming mouse assessed as tumor growth inhibition rate at 90 mg/kg, po administered for 10 days relative to control. It is filed as functional. Conditions: CCRF S-180, 240 h. An outline of the steps: as §1
Series [19] has as its system CCRF S-180. Put plainly: Antitumor activity against mouse S180 cells xenografted in Kunming mouse assessed as tumor tumor growth inhibition rate at 10 mg/kg, po administered for 10 days relative to control. Type of series: functional. Conditions: CCRF S-180, 240 h. An outline of the steps:
as §1

The subject of series [20] is H22. Put plainly: Antitumor activity against mouse H22 cells xenografted in Kunming mouse assessed as tumor growth inhibition rate at 30 mg/kg, po administered for 10 days relative to control. Type of series: functional. Particulars: H22, 240 h. In a few lines: as §1
Series [21] relates to H22. Put plainly: Antitumor activity against mouse H22 cells xenografted in Kunming mouse assessed as tumor growth inhibition rate at 20 mg/kg, po administered for 10 days relative to control. It is filed as functional. Particulars: H22, 240 h. An outline of the steps: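 H22 tumour cells were harvested in exponential growth and inoculated subcutaneously into the right flank axilla. Mice were randomised into groups of 10. Test compound in 0.5% CMC-Na was given intragastrically daily for 10 days. Solvent controls got an equal volume of CMC-Na, and positive controls got cyclophosphamide 20 mg/kg ip in saline. Tumours were weighed at sacrifice to give the inhibition rate.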

Series [22] deals with H22. Put plainly: Antitumor activity against mouse H22 cells xenografted in Kunming mouse assessed as tumor growth inhibition rate at 80 mg/kg, po administered for 10 days relative to control. Type of series: functional. Conditions: H22, 240 h. In a few lines:
as §1

The subject of series [23] is H22. The experiment in a line: Antitumor activity against mouse H22 cells xenografted in Kunming mouse assessed as tumor growth inhibition rate at 240 mg/kg, po administered for 10 days relative to control. Conditions: H22, 240 h. Type of series: functional. In a few lines:
as §1

The structures appear in SMILES notation. In brackets after ≈: the same amount, converted by molar mass.

Broadly, the IC50 is the concentration that inhibits the measured activity by half. Low values mean higher potency, high ones lower potency. Usually logP stands for the decadic logarithm of the partition coefficient of the neutral form, usually between octanol and water. Low readings indicate lower lipophilicity, high ones higher lipophilicity. The inhibition in vivo is the percentage by which the read-out fell short of the control. In the case of `COc1ccc(C(=O)c2c3n(c(=N)c4c(F)c(C#N)c(F)c(F)c24)CCCN3)cc1`, the IC50 in series [1] came to 1.1 µg/mL (≈ 2.67 µM); in series [5] it was 0.02 µg/mL (≈ 0.0485 µM); in series [7] it was 2.6 µg/mL (≈ 6.31 µM); in [11] it was 0.01 µg/mL (≈ 0.0243 µM); in series [12], 0.8 µg/mL (≈ 1.94 µM). The compound further displayed a logP in series [2] of 2.7. Further, in series [3], the inhibition entry was “Dose-dependent effect”. Moreover, the inhibition in vivo at 70 mg/kg in [4] came to 45.6%. Also, the inhibition in vivo at 35 mg/kg in series [6] is 34.7%. In addition, the inhibition in vivo at 20 mg/kg in [8] turned out to be 35.9%. The inhibition in vivo at 180 mg/kg in series [9] worked out at 19.1%. Moreover, the inhibition in vivo at 60 mg/kg in [10] came out at 38%. In addition, the Activity entry in series [13] is given as “Non-toxic”. In addition, in series [14], the inhibition in vivo at 140 mg/kg turned out to be 29.3%.

Take `CCOC(=O)c1c2n(c(=N)c3c(F)c(C#N)c(F)c(F)c13)CCN2`: the IC50 was 3.4 µg/mL (≈ 10.1 µM) in [1]; 0.02 µg/mL (≈ 0.0595 µM) in [5]; 0.04 µg/mL (≈ 0.119 µM) in series [7]; 0.0005 µg/mL (≈ 0.00149 µM) in series [11]; 0.4 µg/mL (≈ 1.19 µM) in series [12]. This compound also returned a logP in series [2] of 2.04. Further, in series [3], the inhibition result was “Dose-dependent effect”. Further, the inhibition in vivo at 30 mg/kg in series [15] stood at 54.2%; in series [20] it was 27.5%. Moreover, the Activity entry in series [16] was “Toxic”. The inhibition in vivo at 10 mg/kg in [17] was determined as 11.4%; in series [19], 39.2%. Besides, in [18], the inhibition in vivo at 90 mg/kg was determined as 26.6%.

For `O=P1(N(CCCl)CCCl)NCCCO1` (centres undefined) [CYCLOPHOSPHAMIDE ANHYDROUS], the figures for the inhibition in vivo at 20 mg/kg in [8] and in [21] were 81.7% and 56.2%, respectively.

Turning to `N#Cc1c(F)c(Cl)c2c(C(=O)c3ccccc3)c3n(c(=N)c2c1F)CCN3`, the IC50 turned out to be 4.8 µg/mL (≈ 12.5 µM) in [1]; 0.1 µg/mL (≈ 0.26 µM) in [5]; 5.8 µg/mL (≈ 15.1 µM) in series [7]; 0.4 µg/mL (≈ 1.04 µM) in series [11]; 0.3 µg/mL (≈ 0.78 µM) in [12]. This compound had a logP in series [2] of 3.27.

As for `COc1ccc(C(=O)c2c3n(c(=N)c4c(Cl)c(C#N)c(Cl)c(Cl)c24)CCO3)cc1`, the IC50 was determined as 11 µg/mL (≈ 24.5 µM) in [1]; 24.2 µg/mL (≈ 53.9 µM) in series [5]; 32.2 µg/mL (≈ 71.8 µM) in [7]; 0.8 µg/mL (≈ 1.78 µM) in [11]; 2.7 µg/mL (≈ 6.02 µM) in [12]. In addition, the lipophilicity (logP) in [2] was found to be 3.39.

Take `N#Cc1c(F)c(Cl)c2c(C(=O)c3ccc(Cl)cc3)c3n(c(=N)c2c1F)CCN3`: the IC50 in [1] amounted to 5 µg/mL (≈ 11.9 µM); in [5], 0.3 µg/mL (≈ 0.716 µM); in series [7] it was 34.9 µg/mL (≈ 83.3 µM); in [11], 1.4 µg/mL (≈ 3.34 µM); in series [12] it was 12.4 µg/mL (≈ 29.6 µM). The compound further displayed a logP in series [2] of 4.

`N#Cc1c(F)c(F)c2c(C(=O)c3ccccc3)c3n(c(=N)c2c1F)CCN3`: the IC50 in series [1] turned out to be 0.8 µg/mL (≈ 2.17 µM); in series [5], 0.001 µg/mL (≈ 0.00272 µM); in series [7], 0.2 µg/mL (≈ 0.543 µM); in series [11] it was 0.08 µg/mL (≈ 0.217 µM); in series [12], 1.2 µg/mL (≈ 3.26 µM). Also, the logP in series [2] came out at 2.63.

Take `CC(=O)c1c2n(c(=N)c3c(F)c(C#N)c(F)c(Cl)c13)CCN2`: the IC50 in [1] worked out at 20.4 µg/mL (≈ 63.2 µM); in series [5] it was 0.9 µg/mL (≈ 2.79 µM); in series [7] it was 6.2 µg/mL (≈ 19.2 µM); in series [11] it was 0.4 µg/mL (≈ 1.24 µM); in [12], 6.4 µg/mL (≈ 19.8 µM). Besides, the logP in [2] was 1.67.

Regarding `N#Cc1c(F)c(Cl)c2c(C(=O)c3ccccc3)c3n(c(=N)c2c1F)CCCN3`, the IC50 in series [1] came out at 0.5 µg/mL (≈ 1.25 µM); in series [5] it was 0.01 µg/mL (≈ 0.0251 µM); in series [7] it was 1.2 µg/mL (≈ 3.01 µM); in series [11], 0.03 µg/mL (≈ 0.0752 µM); in series [12], 0.3 µg/mL (≈ 0.752 µM). The log partition coefficient (logP) in [2] was 3.35. In addition, the inhibition result in [3] was “Dose-dependent effect”. Besides, the inhibition in vivo at 80 mg/kg in series [22] was 28.2%. The values for the inhibition in vivo at 20 mg/kg in [8] and in series [21] were 42.8% and 12.1%, respectively. Further, the inhibition in vivo at 180 mg/kg in series [9] came to 52.8%. In addition, the inhibition in vivo at 60 mg/kg in series [10] was 41.1%. The Activity entry in series [13] is on record as “Non-toxic”. The inhibition in vivo at 240 mg/kg in series [23] worked out at 0%.

For `CC(=O)c1c2n(c(=N)c3c(Cl)c(C#N)c(Cl)c(Cl)c13)CCN2`, the IC50 is 308 µg/mL (≈ 866 µM) in series [1]; 4.7 µg/mL (≈ 13.2 µM) in series [5]; 78.4 µg/mL (≈ 220 µM) in [7]; 3.6 µg/mL (≈ 10.1 µM) in [11]; 503 µg/mL (≈ 1410 µM) in series [12]. Besides, in series [2], the logP turned out to be 2.43.
